{"source": "ChEMBL document CHEMBL1149875", "about": "“DNA threading bis(9-aminoacridine-4-carboxamides): effects of piperidine sidechains on DNA binding, cytotoxicity and cell cycle arrest” (Bioorg Med Chem, 2008)", "key": {"CCRF-CEM [1]": {"tested_on": "CCRF-CEM", "assay": "Cytotoxicity against human CCRF-CEM cells after 72 hrs", "assay_type": "functional, cell-based", "procedure,_shortened": "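CCRF-CEM human leukaemia cells exposed to agents for 72 h at 37 °C in RPMI 1640 with 10% foetal bovine serum. Cells counted with a Coulter Counter, duplicates per concentration, experiment repeated ≥3 times; IC50 from curve fitting.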"}, "CCRF-CEM [2]": {"tested_on": "CCRF-CEM", "assay": "Cell cycle arrest in human CCRF-CEM cells assessed as accumulation at G2/M phase after 24 hrs by flow cytometry", "assay_type": "functional, cell-based", "procedure,_shortened": "(§1)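 CCRF-CEM cells seeded at 1 × 10^5 per ml in flasks and grown 24 h. Drug then added at 1×, 2×, 5× or 10× the measured 72 h IC50 and cells incubated a further 24 h; untreated controls. Cells washed in PBS, fixed in ice-cold ethanol, stained with propidium iodide and analysed by flow cytometry for % cells at G2/M.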"}, "Escherichia coli": {"tested_on": "Escherichia coli", "assay": "Binding affinity to Escherichia coli pBR322 DNA assessed as equivalence binding ratio by agarose gel electrophoresis", "procedure,_shortened": "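Supercoiled pBR322 closed circular DNA (150 ng, 23.6 µM bp) mixed with dimer in tris acetate buffer pH 7.5, 40 mM for Pip dimers and 10 mM for NMP dimers; 1 h dark incubation at room temperature; 0.8% agarose gel, 74 V (5 V/cm), 1 h 15 min. Equivalence ratio in base-pair units, taken where supercoiling is removed and closed and nicked circles co-migrate; ≥3 titrations.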"}, "CCRF-CEM [3]": {"tested_on": "CCRF-CEM", "assay": "Cell cycle arrest in human CCRF-CEM cells assessed as accumulation at G2/M phase at 5 times IC50 after 24 hrs by flow cytometry", "assay_type": "functional", "procedure,_shortened": "as §1"}, "CCRF-CEM [4]": {"tested_on": "CCRF-CEM", "assay": "Cell cycle arrest in human CCRF-CEM cells assessed as accumulation at G2/M phase at 10 times IC50 after 24 hrs by flow cytometry", "assay_type": "functional", "procedure,_shortened": "as §1"}, "CCRF-CEM [5]": {"tested_on": "CCRF-CEM", "assay": "Cell cycle arrest in human CCRF-CEM cells assessed as accumulation at G2/M phase at 1 time IC50 after 24 hrs by flow cytometry", "assay_type": "functional", "procedure,_shortened": "as §1"}}, "note": "The source made the active and inactive calls. No cut-off for these calls is given here. *1 amine or outer side, *2 acyl side, *3 side chain or, on linkers, in order; H or OH if unused. Where a SMILES comes first, the peptide text is derived from it. Bridges are numbered along the chain shown (N, C = ends). Roman numbers before positions name the chains, in order. [ ]: non-standard residue; d: D form. Actinocin(1to9) = Cc1c2oc3c(C)ccc(C(=O)[*:2])c3nc-2c(C(=O)[*:1])c(N)c1=O; NMeV = CN[C@H](C(=O)O)C(C)C; Sar = CNCC(=O)O"}
{"smiles": "O=C(NCCN1CCCCC1)c1cccc2c(NCCCCCCNc3c4ccccc4nc4c(C(=O)NCCN5CCCCC5)cccc34)c3ccccc3nc12", "values": [{"measurement": "IC50", "setting": "CCRF-CEM [1]", "result": 200, "unit": "nM"}, {"measurement": "Activity", "setting": "CCRF-CEM [2]", "result": "inactive"}, {"measurement": "Ratio", "setting": "Escherichia coli", "result": 0.14}]}
{"smiles": "O=C(NCCN1CCCCC1)c1cccc2c(NCCCCCCCCNc3c4ccccc4nc4c(C(=O)NCCN5CCCCC5)cccc34)c3ccccc3nc12", "values": [{"measurement": "IC50", "setting": "CCRF-CEM [1]", "result": 99, "unit": "nM"}, {"measurement": "Activity", "setting": "CCRF-CEM [2]", "result": "inactive"}, {"measurement": "Ratio", "setting": "Escherichia coli", "result": 0.16}]}
{"smiles": "CN1CCC(NC(=O)c2cccc3c(NCCN4CCN(CCNc5c6ccccc6nc6c(C(=O)NC7CCN(C)CC7)cccc56)CC4)c4ccccc4nc23)CC1", "values": [{"measurement": "IC50", "setting": "CCRF-CEM [1]", "result": 800, "unit": "nM"}, {"measurement": "Activity", "setting": "CCRF-CEM [3]", "result": 52, "unit": "%"}]}
{"smiles": "O=C(NCCN1CCCCC1)c1cccc2c(NCCNCCNCCNc3c4ccccc4nc4c(C(=O)NCCN5CCCCC5)cccc34)c3ccccc3nc12", "values": [{"measurement": "IC50", "setting": "CCRF-CEM [1]", "result": 270, "unit": "nM"}, {"measurement": "Activity", "setting": "CCRF-CEM [2]", "result": "inactive"}, {"measurement": "Ratio", "setting": "Escherichia coli", "result": 0.16}]}
{"smiles": "O=C(NCCN1CCCCC1)c1cccc2c(NCCCCNCCCNc3c4ccccc4nc4c(C(=O)NCCN5CCCCC5)cccc34)c3ccccc3nc12", "values": [{"measurement": "IC50", "setting": "CCRF-CEM [1]", "result": 230, "unit": "nM"}, {"measurement": "Activity", "setting": "CCRF-CEM [2]", "result": "inactive"}, {"measurement": "Ratio", "setting": "Escherichia coli", "result": 0.135}]}
{"smiles": "O=C(NCCN1CCCCC1)c1cccc2c(NCCCNCCCNc3c4ccccc4nc4c(C(=O)NCCN5CCCCC5)cccc34)c3ccccc3nc12", "values": [{"measurement": "IC50", "setting": "CCRF-CEM [1]", "result": 260, "unit": "nM"}, {"measurement": "Activity", "setting": "CCRF-CEM [2]", "result": "inactive"}, {"measurement": "Ratio", "setting": "Escherichia coli", "result": 0.14}]}
{"smiles": "CN1CCC(NC(=O)c2cccc3c(NCCNCCNCCNc4c5ccccc5nc5c(C(=O)NC6CCN(C)CC6)cccc45)c4ccccc4nc23)CC1", "values": [{"measurement": "IC50", "setting": "CCRF-CEM [1]", "result": 1100, "unit": "nM"}, {"measurement": "Activity", "setting": "CCRF-CEM [4]", "result": 40, "unit": "%"}, {"measurement": "Ratio", "setting": "Escherichia coli", "result": 0.11}]}
{"smiles": "CN1CCC(NC(=O)c2cccc3c(NCCCNCCCNc4c5ccccc5nc5c(C(=O)NC6CCN(C)CC6)cccc45)c4ccccc4nc23)CC1", "values": [{"measurement": "IC50", "setting": "CCRF-CEM [1]", "result": 680, "unit": "nM"}, {"measurement": "Activity", "setting": "CCRF-CEM [4]", "result": 50, "unit": "%"}, {"measurement": "Ratio", "setting": "Escherichia coli", "result": 0.24}]}
{"smiles": "CN(C)CCNC(=O)c1cccc2c(N)c3ccccc3nc12", "values": [{"measurement": "IC50", "setting": "CCRF-CEM [1]", "result": 120, "unit": "nM"}, {"measurement": "Activity", "setting": "CCRF-CEM [4]", "result": 61, "unit": "%"}]}
{"smiles": "CN1CCC(NC(=O)c2cccc3c(NCCCCCCNc4c5ccccc5nc5c(C(=O)NC6CCN(C)CC6)cccc45)c4ccccc4nc23)CC1", "values": [{"measurement": "IC50", "setting": "CCRF-CEM [1]", "result": 210, "unit": "nM"}, {"measurement": "Ratio", "setting": "Escherichia coli", "result": 0.25}]}
{"smiles": "O=C(NCCN1CCCCC1)c1cccc2c(NCCN3CCN(CCNc4c5ccccc5nc5c(C(=O)NCCN6CCCCC6)cccc45)CC3)c3ccccc3nc12", "values": [{"measurement": "IC50", "setting": "CCRF-CEM [1]", "result": 130, "unit": "nM"}, {"measurement": "Activity", "setting": "CCRF-CEM [2]", "result": "inactive"}, {"measurement": "Ratio", "setting": "Escherichia coli", "result": 0.13}]}
{"smiles": "CN1CCC(NC(=O)c2cccc3c(NCCCCNCCCNc4c5ccccc5nc5c(C(=O)NC6CCN(C)CC6)cccc45)c4ccccc4nc23)CC1", "values": [{"measurement": "IC50", "setting": "CCRF-CEM [1]", "result": 340, "unit": "nM"}, {"measurement": "Ratio", "setting": "Escherichia coli", "result": 0.21}]}
{"smiles": "CN1CCC(NC(=O)c2cccc3c(NCCCCCCCCNc4c5ccccc5nc5c(C(=O)NC6CCN(C)CC6)cccc45)c4ccccc4nc23)CC1", "values": [{"measurement": "IC50", "setting": "CCRF-CEM [1]", "result": 130, "unit": "nM"}, {"measurement": "Activity", "setting": "CCRF-CEM [4]", "result": 43, "unit": "%"}, {"measurement": "Ratio", "setting": "Escherichia coli", "result": 0.175}]}
{"smiles": "COc1cc(NS(C)(=O)=O)ccc1Nc1c2ccccc2nc2ccccc12", "note": "[AMSACRINE]", "values": [{"measurement": "IC50", "setting": "CCRF-CEM [1]", "result": 130, "unit": "nM"}, {"measurement": "Activity", "setting": "CCRF-CEM [5]", "result": 68, "unit": "%"}]}
{"smiles": "Cc1c2oc3c(C)ccc(C(=O)N[C@@H]4C(=O)N[C@H](C(C)C)C(=O)N5CCC[C@H]5C(=O)N(C)CC(=O)N(C)[C@@H](C(C)C)C(=O)O[C@@H]4C)c3nc-2c(C(=O)N[C@@H]2C(=O)N[C@H](C(C)C)C(=O)N3CCC[C@H]3C(=O)N(C)CC(=O)N(C)[C@@H](C(C)C)C(=O)O[C@@H]2C)c(N)c1=O", "note": "[DACTINOMYCIN] (I: T[dV]P[Sar][NMeV] / II: T[dV]P[Sar][NMeV]; ester I:1-I:C, II:1-II:C; linker I:N-II:N via Actinocin(1to9))", "values": [{"measurement": "IC50", "setting": "CCRF-CEM [1]", "result": 1.6, "unit": "nM"}, {"measurement": "Activity", "setting": "CCRF-CEM [2]", "result": "inactive"}]}
